Experimental data: ChEMBL document CHEMBL1143578, “From 1-acyl-beta-lactam human cytomegalovirus protease inhibitors to 1-benzyloxycarbonylazetidines with improved antiviral activity. A straightforward approach to convert covalent to noncovalent inhibitors” (J Med Chem, 2005)

Key:
HEL [1] = assay: Effective concentration required to reduce Varicella-Zoster virus 07/1(TK-) plaque formation after 5 days in HEL fibroblast cell line; type: functional, cell-based; settings: Homo sapiens, 120 h
Summary of the method: (§1)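 Confluent HEL cells were inoculated with VZV at 20 PFU/well for 2 h. Residual virus was removed and varying compound concentrations were added in duplicate. Plaques were counted after 5 days. EC50 is the concentration halving plaque formation relative to untreated controls.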

HEL [2] = assay: Effective concentration required to reduce Varicella-Zoster virus OKA(TK) plaque formation after 5 days in HEL fibroblast cell line; type: functional, cell-based; settings: Homo sapiens, 120 h; summary of the method: as §1
HEL [3] = assay: Effective concentration required to inhibit human cytomegalo virus AD-169 induced cytopathicity in HEL fibroblast cell line after 7 days of postinfection; type: functional, cell-based; settings: 168 h
Summary of the method: (§2)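 Confluent HEL fibroblasts were infected with 100 PFU/well for 2 h, then residual virus was removed. Cells were incubated with a range of compound concentrations, in duplicate, for 7 days at 37 °C. Cells were ethanol-fixed and Giemsa-stained, and cytopathogenicity was scored microscopically. EC50 was read from plots of % cytopathogenicity against concentration.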

HEL [4] = assay: Cytotoxic concentration required to reduce HEL cell growth; type: functional; settings: Homo sapiens
Summary of the method: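 HEL cells seeded at 5 × 10³ cells/well and allowed to proliferate 24 h, then exposed to a range of compound concentrations for 3 days at 37 °C. Cell number was counted with a Coulter counter. CC50 is the concentration giving 50% growth reduction versus untreated controls, read from plots of cell number (% of control) against concentration.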

HEL [5] = assay: Minimum cytotoxic concentration required to cause a microscopically visible alteration of HEL fibroblast cell morphology; type: functional; settings: Homo sapiens
Summary of the method: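 HEL cell morphology was examined under the microscope after compound exposure. MCC is the lowest concentration producing a detectable alteration in morphology.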

HEL [6] = assay: Effective concentration required to inhibit human cytomegalo virus Davis induced cytopathicity in HEL fibroblast cell line after 7 days of postinfection; type: functional, cell-based; settings: 168 h; summary of the method: as §2

SMILES	EC50 (HEL [1])	EC50 (HEL [2])	EC50 (HEL [3])	CC50 (HEL [4])	MCC (HEL [5])	EC50 (HEL [6])
CNC(=O)[C@H](C)NC(=O)C1(Cc2ccccc2)CCN1C(=O)OCc1ccccc1 (stereo not given in full)	> 50 µM	> 50 µM	7.4 µM	> 50 µM	> 50 µM	5 µM
C[C@H](NC(=O)C1(Cc2ccccc2)CCN1C(=O)OCc1ccccc1)C(=O)OC(C)(C)C (stereo not given in full)	> 16 µM	16 µM	16 µM	33 µM	80 µM	4.4 µM
COC(=O)[C@@]1(Cc2ccccc2)CCN1C(=O)N[C@@H](C)c1ccccc1	> 50 µM	> 50 µM	> 20 µM	> 50 µM	> 50 µM	–
C[C@H](NC(=O)C1(Cc2ccccc2)CCN1C(=O)OCc1ccccc1)C(N)=O (stereo not given in full)	> 80 µM	> 80 µM	39 µM	50 µM	≥ 400 µM	32 µM
COC(=O)[C@]1(Cc2ccccc2)CCN1C(=O)N[C@@H](C)c1ccccc1	50 µM	50 µM	> 20 µM	> 50 µM	> 50 µM	–
CC(C)(C)NC(=O)C1(Cc2ccccc2)CCN1C(=O)OCc1ccccc1 (stereo not given)	> 16 µM	> 3.2 µM	5.5 µM	36 µM	≥ 16 µM	4.4 µM
C[C@@H](NC(=O)N1CCC1(Cc1ccccc1)C(=O)OC(C)(C)C)c1ccccc1 (stereo not given in full)	25 µM	36 µM	40 µM	57 µM	400 µM	33 µM
C[C@H](NC(=O)C1(Cc2ccccc2)CCN1C(=O)OCc1ccccc1)C(=O)O (stereo not given in full)	> 80 µM	> 80 µM	> 400 µM	124 µM	≥ 400 µM	> 80 µM
COC(=O)N1CCC1(Cc1ccccc1)C(=O)N[C@@H](C)C(N)=O (stereo not given in full)	346 µM	> 400 µM	> 400 µM	> 200 µM	> 400 µM	> 400 µM
O=C(OCc1ccccc1)N1CCC1(Cc1ccccc1)C(=O)NC1CCCCC1 (stereo not given)	5.1 µM	7.8 µM	5.9 µM	37 µM	≥ 16 µM	3.2 µM
COC(=O)[C@@]1(Cc2ccccc2)CC(=O)N1C(=O)N[C@@H](C)c1ccccc1	> 50 µM	> 50 µM	> 50 µM	> 50 µM	> 50 µM	–
CC(C)(C)OC(=O)C1(Cc2ccccc2)CC(=O)N1C(=O)OCc1ccccc1 (stereo not given)	8 µM	12 µM	–	–	50 µM	–
C[C@@H](NC(=O)N1C(=O)C[C@@]1(Cc1ccccc1)C(=O)OC(C)(C)C)c1ccccc1	23 µM	> 50 µM	–	–	200 µM	–
C[C@@H](NC(=O)N1C(=O)C[C@]1(Cc1ccccc1)C(=O)OC(C)(C)C)c1ccccc1	> 50 µM	> 50 µM	–	–	> 200 µM	–
C[C@@H](NC(=O)N1C(=O)C[C@@]1(Cc1ccccc1)C(=O)O)c1ccccc1	151 µM	–	–	–	> 200 µM	> 200 µM
C[C@H](NC(=O)N1C(=O)C[C@@]1(Cc1ccccc1)C(=O)OC(C)(C)C)c1ccccc1	20 µM	37 µM	–	–	200 µM	–
C[C@@H](NC(=O)N1C(=O)C[C@]1(Cc1ccccc1)C(=O)O)c1ccccc1	> 200 µM	> 200 µM	–	–	200 µM	–
C[C@H](NC(=O)N1C(=O)C[C@]1(Cc1ccccc1)C(=O)O)c1ccccc1	111 µM	–	–	–	> 200 µM	> 200 µM
CC(C)(C)OC(=O)[C@]1(Cc2ccccc2)CC(=O)N1C(=O)Nc1ccccc1	13 µM	33 µM	50 µM	–	200 µM	50 µM
COC(=O)[C@]1(Cc2ccccc2)CC(=O)N1C(=O)N[C@@H](C)c1ccccc1	> 50 µM	> 50 µM	> 50 µM	> 50 µM	> 50 µM	–
COC(=O)[C@H](C)NC(=O)C1(Cc2ccccc2)CCN1C(=O)OCc1ccccc1 (stereo not given in full)	> 80 µM	> 80 µM	> 80 µM	50 µM	400 µM	> 80 µM
CC(C)(C)OC(=O)C1(Cc2ccccc2)CCN1C(=O)OCc1ccccc1 (stereo not given)	> 2 µM	> 2 µM	0.7 µM	–	5 µM	0.6 µM
CC(C)(C)OC(=O)N1C(=O)CC1(Cc1ccccc1)C(=O)OC(C)(C)C (stereo not given)	–	–	> 200 µM	–	> 200 µM	> 200 µM
C[C@H](NC(=O)N1C(=O)C[C@@]1(Cc1ccccc1)C(=O)O)c1ccccc1	110 µM	> 200 µM	–	–	200 µM	–
O=C1C[C@H](Cc2ccccc2)N1C(=O)NCc1ccccc1	–	–	–	> 250 µM	–	–
C[C@H](NC(=O)N1C(=O)C[C@]1(Cc1ccccc1)C(=O)OC(C)(C)C)c1ccccc1	14 µM	> 50 µM	–	–	200 µM	–
Nc1nc2c(ncn2COCCO)c(=O)[nH]1 [ACYCLOVIR]	111 µM	7.1 µM	17 µM	511 µM	> 1200 µM	20 µM
O=c1[nH]c(=O)n([C@H]2C[C@H](O)[C@@H](CO)O2)cc1/C=C/Br [BRIVUDINE]	103 µM	–	> 100 µM	249 µM	1200 µM	> 100 µM
Nc1ccn(C[C@@H](CO)OCP(=O)(O)O)c(=O)n1 [CIDOFOVIR]	–	–	0.6 µM	–	> 1400 µM	1 µM
Nc1nc2c(ncn2COC(CO)CO)c(=O)[nH]1 [GANCICLOVIR]	–	–	–	–	> 1500 µM	–
